Calls of active or inactive are those of the source. The calls are words filed in the database; no cut-off is given here.
Tests used:
Albumin = Albumin (Bos taurus, UniProt P02769); experiment: Binding affinity to bovine serum albumin by surface plasmon resonance; format: ADME; conditions: cattle, isolated protein
Method in brief: (§1)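 Biacore SPR. TTL and BSA each amine-coupled (100 µg/mL in 10 mM sodium acetate, pH 5.0) to 8-12 kRU, with an unmodified reference surface. Running buffer 10 mM NaH2PO4, 150 mM NaCl, 0.5% DMSO, pH 7.4. Five-point 2-fold series, typically 0.05-10 µM, in triplicate. 25 °C, 50 µL/min, 60 s association, 200 s dissociation. Double-referenced. KD fitted from at least 10 curves.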

J774.A1 = experiment: Cytotoxicity against mouse J774A1 cells up to >100 uM after 24 to 48 hrs by MTT assay; format: functional, cell-based
MCF7 = experiment: Cytotoxicity against human MCF7 cells up to >100 uM after 24 to 48 hrs by MTT assay; format: functional, cell-based
HEK293 = experiment: Cytotoxicity against HEK293 cells up to >100 uM after 24 to 48 hrs by MTT assay; format: functional, cell-based; conditions: Homo sapiens
Tubulin--tyrosine ligase = target: T1, Tubulin--tyrosine ligase (Homo sapiens, UniProt Q8NG68); experiment: Binding affinity to TTL by surface plasmon resonance; method in brief: as §1
T1 sequence (Q8NG68 whole entry): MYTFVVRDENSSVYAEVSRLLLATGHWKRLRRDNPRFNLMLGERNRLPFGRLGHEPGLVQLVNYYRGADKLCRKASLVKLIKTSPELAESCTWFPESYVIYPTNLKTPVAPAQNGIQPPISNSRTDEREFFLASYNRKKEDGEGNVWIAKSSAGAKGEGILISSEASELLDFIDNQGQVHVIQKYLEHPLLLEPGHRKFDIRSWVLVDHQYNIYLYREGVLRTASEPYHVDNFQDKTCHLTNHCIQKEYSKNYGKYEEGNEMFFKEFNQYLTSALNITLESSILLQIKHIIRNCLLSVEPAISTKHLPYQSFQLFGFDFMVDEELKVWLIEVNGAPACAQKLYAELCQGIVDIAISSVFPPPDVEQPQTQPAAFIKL

[1] = target: T2, Tubulin--tyrosine ligase (Homo sapiens) (UniProt Q8NG68); experiment: Inhibition of TTL in human MCF7 cells assessed as increase in delta2-tubulin level at 100 uM after 24 to 48 hrs by Western blot; format: cell-based
T2 sequence (whole entry): T1 sequence (Q8NG68 whole entry)
Method in brief: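 MCF-7 cells were grown in DMEM with 10% FBS at 37 °C, 5% CO2, seeded at 4 × 10^5 per well, and treated 24 h later with or without 100 µM compound for 24 and 48 h. NP-40 lysates (20 µg protein, Bradford) were run on 10% SDS-PAGE and blotted. Membranes were probed overnight at 4 °C with rabbit polyclonal anti-Δ2-α-tubulin.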

Chain of Albumin (P02769 whole entry): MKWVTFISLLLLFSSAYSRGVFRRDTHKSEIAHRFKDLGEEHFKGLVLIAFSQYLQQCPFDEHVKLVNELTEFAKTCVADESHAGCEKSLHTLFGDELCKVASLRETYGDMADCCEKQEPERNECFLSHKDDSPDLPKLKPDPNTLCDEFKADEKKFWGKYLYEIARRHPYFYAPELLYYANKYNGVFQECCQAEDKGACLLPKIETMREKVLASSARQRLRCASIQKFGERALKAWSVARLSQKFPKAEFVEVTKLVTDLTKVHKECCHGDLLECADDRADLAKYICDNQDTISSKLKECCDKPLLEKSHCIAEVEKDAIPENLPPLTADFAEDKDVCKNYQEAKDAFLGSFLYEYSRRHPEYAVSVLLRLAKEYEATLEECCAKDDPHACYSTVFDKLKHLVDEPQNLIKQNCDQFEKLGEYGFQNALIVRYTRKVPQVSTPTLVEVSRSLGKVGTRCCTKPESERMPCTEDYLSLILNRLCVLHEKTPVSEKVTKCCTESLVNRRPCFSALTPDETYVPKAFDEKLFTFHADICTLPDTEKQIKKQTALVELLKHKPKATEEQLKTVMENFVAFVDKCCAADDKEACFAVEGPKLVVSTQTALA

Structure (SMILES)	Activity (Albumin)	Kd (Tubulin--tyrosine ligase) [nM]	Activity [1]	Activity (J774.A1)	Activity (MCF7)	Activity (HEK293)
C=C(CC[C@@H]1[C@@]2(C)CCC[C@@](C)(C=O)[C@@H]2[C@@H](O)C[C@@]1(C)O)[C@@H](O)[C@@H](O)C1OC(=O)C=C1C (stereo not given in full)	Not Active	–	–	inactive	inactive	inactive
C=C1C[C@H](O)[C@@H]2[C@](C)(CCC[C@@]2(C)C=O)[C@H]1CC/C(C)=C/[C@H](O)[C@H]1OC(=O)C=C1C	Not Active	3300	–	inactive	inactive	inactive
CC1=CC(=O)O/C1=C\C=C(/C)CC[C@@H]1[C@@]2(C)CCC[C@@]3(C)C(O)O[C@@H](C[C@@]1(C)O)[C@H]23 (stereo not given in full)	Not Active	480	–	inactive	inactive	inactive
CC1=CC(=O)O[C@@H]1[C@@H](O)/C=C(\C)CC[C@@H]1[C@@]2(C)CCC[C@@]3(C)C(=O)O[C@@H](C[C@@]1(C)O)[C@H]23	Not Active	–	Active	inactive	inactive	inactive
C=C(CC[C@@H]1[C@@]2(C)CCC[C@@](C)(CO)[C@@H]2[C@@H](O)C[C@@]1(C)O)[C@@H](O)[C@@H](O)C1OC(=O)C=C1C (stereo in doubt; 23) [listing 2 of 2 here]	–	–	–	inactive	inactive	inactive
CCO[C@H]1O[C@H]2C[C@@](C)(O)[C@H](CC/C(C)=C/[C@H](O)[C@H]3OC(=O)C=C3C)[C@@]3(C)CCC[C@]1(C)[C@H]23	Not Active	960	–	inactive	inactive	inactive
C=C(CC[C@@H]1[C@@]2(C)CCC[C@@](C)(CO)[C@@H]2[C@@H](O)C[C@@]1(C)O)[C@@H](O)[C@@H](O)C1OC(=O)C=C1C (stereo in doubt; 22)	–	–	–	inactive	inactive	inactive
CC1=CC(=O)O[C@@H]1[C@@H](O)/C=C(\C)CC[C@@H]1[C@@]2(C)CCC[C@@](C)(C=O)[C@@H]2[C@@H](O)C[C@@]1(C)O	Not Active	3000	–	inactive	inactive	inactive
CC1=CC(=O)O[C@@H]1[C@@H](O)/C=C(\C)CC[C@@H]1[C@@]2(C)CCC[C@@]3(C)CO[C@@H](C[C@@]1(C)O)[C@@H]32	Not Active	–	–	inactive	inactive	inactive
CC1=CC(=O)O[C@@H]1[C@@H](O)/C=C(\C)CC[C@@H]1[C@@]2(C)CCC[C@@](C)(CO)[C@@H]2[C@@H](O)C[C@@]1(C)O	Not Active	4700	–	inactive	inactive	inactive
C=C1C[C@H](O)[C@H]2[C@](C)(CO)CCC[C@]2(C)[C@H]1CC/C(C)=C/[C@H](O)[C@H]1OC(=O)C=C1C	Not Active	2000	–	inactive	inactive	inactive
CCO[C@H]1O[C@H]2C[C@@](C)(O)[C@H](CC/C(C)=C/C[C@H]3OC(=O)C=C3C)[C@@]3(C)CCC[C@]1(C)[C@H]23	Not Active	73	–	inactive	inactive	inactive
CC1=CC(=O)O/C1=C\C=C(/C)CC[C@@H]1[C@@]2(C)CCC[C@@](C)(C(=O)O)[C@@H]2[C@@H](O)C[C@@]1(C)O	Not Active	93	–	inactive	inactive	inactive
CC1=CC(=O)O[C@@H]1C/C=C(\C)CC[C@@H]1[C@@]2(C)CCC[C@@](C)(CO)[C@@H]2[C@@H](O)C[C@@]1(C)O	Not Active	72	–	inactive	inactive	inactive

Second part, led by results:

Activity (Albumin)	Kd (Tubulin--tyrosine ligase) [nM]	Activity [1]	Structure (SMILES)	Activity (J774.A1)	Activity (MCF7)	Activity (HEK293)
Not Active	200	–	CC1=CC(=O)O/C1=C\C=C(/C)CC[C@@H]1[C@@]2(C)CCC[C@@](C)(C=O)[C@@H]2[C@@H](O)C[C@@]1(C)O	inactive	inactive	inactive
Not Active	–	–	C=C(CC[C@@H]1[C@@]2(C)CCC[C@@](C)(CO)[C@@H]2[C@@H](O)C[C@@]1(C)O)[C@@H](O)[C@@H](O)C1OC(=O)C=C1C (stereo in doubt; 23) [listing 1 of 2 here]	–	–	–
Not Active	3000	–	CC1=CC(=O)O[C@@H]1[C@@H](O)/C=C(\C)CC[C@@H]1[C@@]2(C)CCC[C@@](C)(C(=O)O)[C@@H]2[C@@H](O)C[C@@]1(C)O	inactive	inactive	inactive
Not Active	8700	–	C=C1C[C@@H]2OC[C@]3(C)CCC[C@](C)([C@H]1CC/C(C)=C/C[C@H]1OC(=O)C=C1C)[C@@H]23	inactive	inactive	inactive
Not Active	–	–	CC1=CC(=O)O[C@@H]1[C@@H](O)/C=C(\C)CC[C@@H]1[C@@]2(C)CCCC(C)(C)[C@@H]2[C@@H](O)C[C@@]1(C)O	inactive	inactive	inactive
Not Active	7	–	CC1=CC(=O)OC1C/C=C(\C)CC[C@@H]1[C@@]2(C)CCC[C@@](C)(C(=O)O)[C@@H]2[C@@H](O)C[C@@]1(C)O (stereo not given in full)	inactive	inactive	inactive
Not Active	150	–	CC1=CC(=O)O/C1=C\C=C(/C)CC[C@@H]1[C@@]2(C)CCC[C@@]3(C)C(=O)O[C@@H](C[C@@]1(C)O)[C@H]23	inactive	inactive	inactive
Not Active	810	–	CC1=CC(=O)O[C@@H]1C/C=C(\C)CC[C@@H]1[C@@]2(C)CCC[C@@](C)(C=O)[C@@H]2[C@@H](O)C[C@@]1(C)O	inactive	inactive	inactive
Not Active	210000	Active	CC1=CC(=O)O[C@@H]1[C@@H](O)/C=C(\C)CC[C@@H]1[C@@]2(C)CCC[C@]3(C)[C@@H]2[C@H](C[C@@]1(C)O)O[C@@H]3O	inactive	inactive	inactive
Not Active	6200	–	COC(=O)[C@]1(C)CCC[C@@]2(C)[C@H]1[C@@H](O)C[C@@](C)(O)[C@@H]2CC/C(C)=C/[C@H](O)[C@H]1OC(=O)C=C1C	inactive	inactive	inactive
Not Active	110	–	CC1=CC(=O)O/C1=C\C=C(/C)CC[C@@H]1[C@@]2(C)CCC[C@@](C)(CO)[C@@H]2[C@@H](O)C[C@@]1(C)O	inactive	inactive	inactive

From ChEMBL document CHEMBL1136963, “Sesterterpenes as tubulin tyrosine ligase inhibitors. First insight of structure-activity relationships and discovery of new lead” (J Med Chem, 2009)
